Test results: ChEMBL document CHEMBL5058577, “EUbOPEN Chemogenomics Library 2 (Multiplex)” (2022)

Tested on: HEK-293T
Assay: Multiplex assay against HEK293T
Type: toxicity, cell-based
Details: human
Summary of the method: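 Live cells carried four stains from seeding: Hoechst33342, BioTracker Green Microtubule Cytoskeleton Dye, MitoTracker Red and Annexin V Alexa Fluor 680. They were imaged on a CQ1 microscope at 37°C and 5% CO2 after compound addition. Using CellPathfinder machine-learning gating, cells were split into Hoechst high-intensity objects or normal cells, normal cells into healthy, pyknosed or fragmented nuclei, and pyknosed cells into mitotic or apoptotic; tubulin, mitochondrial-mass and membrane-permeability phenotypes are per cents of healthy-nucleus cells.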

[1] = 12 h, 1 µM, compound concentration 1 uM, replicate 1
[2] = 12 h, 1 µM, compound concentration 1 uM, replicate 2
[3] = 12 h, 10 µM, compound concentration 10 uM, replicate 1
[4] = 12 h, 10 µM, compound concentration 10 uM, replicate 2
[5] = 24 h, 1 µM, compound concentration 1 uM, replicate 1
[6] = 24 h, 1 µM, compound concentration 1 uM, replicate 2
[7] = 24 h, 10 µM, compound concentration 10 uM, replicate 1
[8] = 24 h, 10 µM, compound concentration 10 uM, replicate 2
[9] = 48 h, 1 µM, compound concentration 1 uM, replicate 1
[10] = 48 h, 1 µM, compound concentration 1 uM, replicate 2
[11] = 48 h, 10 µM, compound concentration 10 uM, replicate 1
[12] = 48 h, 10 µM, compound concentration 10 uM, replicate 2

CCCCC1=NC2(CCCC2)C(=O)N1Cc1ccc(-c2ccccc2-c2nnn[nH]2)cc1 [IRBESARTAN]
Population Apoptotic (%) [1]: 24% | Population Fragmented Nuclei (%) [1]: 9% | Population Healthy Nuclei (%) [1]: 79% | Population Hoechst High Intensity Objects (%) [1]: 9% | Population Membrane Permeable-Phenotype (%) [1]: 0% | Population Mitochondria Different-Phenotype (%) [1]: 34% | Population Mitotic Cells (%) [1]: 75% | Population Normal (%) [1]: 91% | Population Pyknosed Nuclei (%) [1]: 10% | Population Tubulin-Different-Phenotype (%) [1]: 17% | Total Cell Count [1]: 500 | Population Apoptotic (%) [2]: 28% | Population Fragmented Nuclei (%) [2]: 8% | Population Healthy Nuclei (%) [2]: 78% | Population Hoechst High Intensity Objects (%) [2]: 4% | Population Mitochondria Different-Phenotype (%) [2]: 63% | Population Mitotic Cells (%) [2]: 71% | Population Normal (%) [2]: 95% | Population Pyknosed Nuclei (%) [2]: 12% | Population Tubulin-Different-Phenotype (%) [2]: 20% | Total Cell Count [2]: 353 | Population Apoptotic (%) [3]: 50% | Population Fragmented Nuclei (%) [3]: 7% | Population Healthy Nuclei (%) [3]: 70% | Population Hoechst High Intensity Objects (%) [3]: 5% | Population Membrane Permeable-Phenotype (%) [3]: 2% | Population Mitochondria Different-Phenotype (%) [3]: 46% | Population Mitotic Cells (%) [3]: 50% | Population Normal (%) [3]: 94% | Population Pyknosed Nuclei (%) [3]: 22% | Population Tubulin-Different-Phenotype (%) [3]: 50% | Total Cell Count [3]: 219 | Population Apoptotic (%) [4]: 56% | Population Fragmented Nuclei (%) [4]: 6% | Population Healthy Nuclei (%) [4]: 78% | Population Hoechst High Intensity Objects (%) [4]: 13% | Population Membrane Permeable-Phenotype (%) [4]: 0% | Population Mitochondria Different-Phenotype (%) [4]: 66% | Population Mitotic Cells (%) [4]: 43% | Population Normal (%) [4]: 86% | Population Pyknosed Nuclei (%) [4]: 15% | Population Tubulin-Different-Phenotype (%) [4]: 33% | Total Cell Count [4]: 351 | Population Apoptotic (%) [5]: 31% | Population Fragmented Nuclei (%) [5]: 9% | Population Healthy Nuclei (%) [5]: 79% | Population Hoechst High Intensity Objects (%) [5]: 4% | Population Membrane Permeable-Phenotype (%) [5]: 0% | Population Mitochondria Different-Phenotype (%) [5]: 24% | Population Mitotic Cells (%) [5]: 68% | Population Normal (%) [5]: 95% | Population Pyknosed Nuclei (%) [5]: 10% | Population Tubulin-Different-Phenotype (%) [5]: 15% | Total Cell Count [5]: 625 | Population Apoptotic (%) [6]: 34% | Population Healthy Nuclei (%) [6]: 80% | Population Hoechst High Intensity Objects (%) [6]: 7% | Population Mitochondria Different-Phenotype (%) [6]: 45% | Population Mitotic Cells (%) [6]: 65% | Population Normal (%) [6]: 92% | Population Pyknosed Nuclei (%) [6]: 9% | Population Tubulin-Different-Phenotype (%) [6]: 14% | Total Cell Count [6]: 456 | Population Apoptotic (%) [7]: 27% | Population Fragmented Nuclei (%) [7]: 6% | Population Healthy Nuclei (%) [7]: 77% | Population Hoechst High Intensity Objects (%) [7]: 3% | Population Membrane Permeable-Phenotype (%) [7]: 1% | Population Mitochondria Different-Phenotype (%) [7]: 37% | Population Mitotic Cells (%) [7]: 72% | Population Normal (%) [7]: 96% | Population Pyknosed Nuclei (%) [7]: 15% | Population Tubulin-Different-Phenotype (%) [7]: 32% | Total Cell Count [7]: 287 | Population Apoptotic (%) [8]: 41% | Population Fragmented Nuclei (%) [8]: 11% | Population Hoechst High Intensity Objects (%) [8]: 10% | Population Membrane Permeable-Phenotype (%) [8]: 0% | Population Mitochondria Different-Phenotype (%) [8]: 49% | Population Mitotic Cells (%) [8]: 58% | Population Normal (%) [8]: 89% | Population Pyknosed Nuclei (%) [8]: 11% | Population Tubulin-Different-Phenotype (%) [8]: 22% | Total Cell Count [8]: 434 | Population Apoptotic (%) [9]: 29% | Population Fragmented Nuclei (%) [9]: 11% | Population Healthy Nuclei (%) [9]: 81% | Population Hoechst High Intensity Objects (%) [9]: 3% | Population Membrane Permeable-Phenotype (%) [9]: 0% | Population Mitochondria Different-Phenotype (%) [9]: 21% | Population Mitotic Cells (%) [9]: 70% | Population Normal (%) [9]: 96% | Population Pyknosed Nuclei (%) [9]: 7% | Population Tubulin-Different-Phenotype (%) [9]: 15% | Total Cell Count [9]: 958 | Population Apoptotic (%) [10]: 23% | Population Fragmented Nuclei (%) [10]: 9% | Population Healthy Nuclei (%) [10]: 84% | Population Hoechst High Intensity Objects (%) [10]: 2% | Population Membrane Permeable-Phenotype (%) [10]: 1% | Population Mitochondria Different-Phenotype (%) [10]: 19% | Population Mitotic Cells (%) [10]: 76% | Population Normal (%) [10]: 97% | Population Pyknosed Nuclei (%) [10]: 6% | Population Tubulin-Different-Phenotype (%) [10]: 8% | Total Cell Count [10]: 705 | Population Apoptotic (%) [11]: 25% | Population Fragmented Nuclei (%) [11]: 15% | Population Healthy Nuclei (%) [11]: 75% | Population Hoechst High Intensity Objects (%) [11]: 1% | Population Membrane Permeable-Phenotype (%) [11]: 0% | Population Mitochondria Different-Phenotype (%) [11]: 21% | Population Mitotic Cells (%) [11]: 75% | Population Normal (%) [11]: 98% | Population Pyknosed Nuclei (%) [11]: 9% | Population Tubulin-Different-Phenotype (%) [11]: 15% | Total Cell Count [11]: 473 | Population Apoptotic (%) [12]: 46% | Population Fragmented Nuclei (%) [12]: 12% | Population Healthy Nuclei (%) [12]: 80% | Population Hoechst High Intensity Objects (%) [12]: 3% | Population Mitochondria Different-Phenotype (%) [12]: 26% | Population Mitotic Cells (%) [12]: 53% | Population Normal (%) [12]: 96% | Population Pyknosed Nuclei (%) [12]: 6% | Total Cell Count [12]: 684
